Assay results published in ChEMBL document CHEMBL1140585, “Synthesis and antioxidant properties of substituted 3-benzylidene-7-alkoxychroman-4-ones” (Bioorg Med Chem Lett, 2007).
The source made the active and inactive calls. The calls are words filed in the database; no cut-off is given here.

Legend:
[1] = Antioxidant activity at 100 ug by ferric reducing antioxidant power assay; type: functional
In short: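 FRAP reagent: 10 vol 300 mM acetate buffer pH 3.6, 1 vol 10 mM TPTZ in 40 mM HCl, 1 vol 20 mM FeCl3, diluted to 1/3 with methanol, pre-warmed to 37 C. Diluted compound mixed with reagent, 8 min at 37 C, absorbance at 593 nm against methanol blank; expressed as lM ferric reduced to ferrous, calibrated with known ferrous ion.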

[2] = tested on: Brain; test: Antioxidant activity in Wistar rat brain assessed as inhibition of lipid peroxidation; type: functional, tissue-based
In short: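 Brain homogenate (10% w/v) of young adult male Wistar rats in 0.15 M KCl, 800g 10 min supernatant. Compounds in DMSO at varying amounts; peroxidation started with FeCl3 plus ascorbic acid, 20 min at 37 C. Stopped with phosphotungstic acid and thiobarbituric acid, heated 100 C 10 min, n-butanol extract read by fluorescence (ex 515/em 555 nm); IC50 from log dose–inhibition curve.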

[3] = tested on: Radical scavenging activity; test: Antioxidant activity assessed as DPPH free radical scavenging activity; type: functional
In short: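 DPPH in methanol (150 µM) incubated with various compound concentrations at 37 C for 30 min; absorbance read at 517 nm. Percent scavenging = 100 × (Abs control − Abs compound)/Abs control; IC50 obtained by linear regression of percent inhibition against concentration.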

| SMILES | IC50 [2] | IC50 [3] | Activity [1] |
| --- | --- | --- | --- |
| COc1ccc2c(c1)OC/C(=C\c1ccc(O)cc1)C2=O | > 100 µM | > 100 µM | inactive |
| CCOc1ccc2c(c1)OC/C(=C\c1ccc(O)c(O)c1)C2=O | 11.9 µM | 24.3 µM | 62.7 |
| O=C1/C(=C/c2ccc(O)c(O)c2)COc2cc(O)ccc21 [SAPPANONE A] | 14.3 µM | 35 µM | 49.3 |
| COc1ccc2c(c1)OC/C(=C\c1cc(OC)c(O)c(OC)c1)C2=O | 11 µM | 30.8 µM | 61.6 |
| COc1ccc(/C=C2\COc3cc(OC)ccc3C2=O)cc1 | > 100 µM | > 100 µM | inactive |

The next lines start with results.

| IC50 [2] | IC50 [3] | SMILES | Activity [1] |
| --- | --- | --- | --- |
| > 100 µM | > 100 µM | O=C1/C(=C/c2ccc(O)cc2)COc2cc(O)ccc21 | inactive |
| 41.6 µM | 36.3 µM | Cc1c(C)c2c(c(C)c1O)CCC(C)(C(=O)O)O2 (stereo unspecified) [TROLOX] | 41.9 |
| > 100 µM | > 100 µM | COc1cccc(/C=C2\COc3cc(OC)ccc3C2=O)c1 | inactive |
| 12.1 µM | 27.2 µM | COc1ccc2c(c1)OC/C(=C\c1ccc(O)c(O)c1)C2=O | 71.6 |
| 11 µM | 24.5 µM | CCCCOc1ccc2c(c1)OC/C(=C\c1ccc(O)c(O)c1)C2=O | 44.6 |
| 11.4 µM | 25.4 µM | CCCOc1ccc2c(c1)OC/C(=C\c1ccc(O)c(O)c1)C2=O | 53.8 |
| > 100 µM | > 100 µM | COc1ccc2c(c1)OC/C(=C\c1ccccc1OC)C2=O | inactive |
